High-throughput results (PubChem)
Apaf1 activ = activates human Apaf-1 apoptosome | O14727 | Apaf-1 apoptosome caspase-3 activation, DEVD-Rh110 fluorescence; hits give low values | activity change, negative = activation, % at 20 µM | 0.31% of 330,000 active | AID 489031;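 active = activity change at or below -40% at 20 µM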
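System: Reconstituted apoptosome of Apaf-1, cytochrome c, caspase-9, procaspase-3 | Reagent: dATP, cytochrome c, and (Z-DEVD)2-Rh110 caspase-3 substrate | Times: 30 min compound preincubation and 50 min reaction, both room temperature | Detection: Caspase-3-released Rh110 fluorescence, 540 nm emission, 480 nm excitation | Measure: Caspase-3 activity via Apaf-1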
Rh110 act interf = Rh110 signal interference in Apaf-1 activator counter-screen; shares compounds with Apaf1 activ; Rh110 fluorescence interference, quenched caspase reaction, Ex480/Em540; fluorescence interference (activity change), % at 20 µM, hits read low; 980 tested, under 10 active;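 active = mean activity change at or below -40% when tested at 20 µM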
Apaf-1 act conf2 = confirmation of human Apaf-1 activators; 5% of 980 active; activity change, negative = activation, % at 20 µM; AID 504617; shares compounds with Apaf1 activ; reconstituted apoptosome caspase-3 activity, DEVD-Rh110 fluorescence; hits give low values;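 active = mean activity change at or below -40%, meaning activation of 40% or more, at 20 µM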
Fluor interf act = counter-screen for Apaf-1 activators: fluorescence interference, dose response. shares compounds with Apaf1 activ. fluorescence interference counterscreen, Apaf-1 activator assay. EC50, µM. 55 tested, under 10 active; call rule not given here
Numbers stand for hits; - = inactive; . = no result given. The list is a sample of the results.

SMILES | Apaf1 activ | Rh110 act interf | Apaf-1 act conf2 | others
CN(C)CCOc1ccc(-c2c(-c3ccsc3)sc3ccccc23)cc1 | - | . | .
O=C1C=C(Nc2ccccc2C(=O)O)c2ccccc2C1=O | - | . | .
N#CC1=C2SCN(Cc3ccccc3)CN2C(=O)CC1c1cccs1 (stereo unspecified) | - | . | .
O=C(NCCc1ccccc1)c1ccc2nc(-c3ccco3)c(-c3ccco3)nc2c1 | - | . | .
Cc1ccc(C)c(S(=O)(=O)/N=C2\C=C(NS(=O)(=O)c3ccccc3)C(=O)c3ccccc32)c1 | - | . | . | Fluor interf act=-
Cc1cc2nc3ccc(N(C)C)cc3nc2cc1N | - | . | .
O=C1/C(=N\S(=O)(=O)c2cccs2)C([n+]2ccc(CCCc3ccccc3)cc2)=C([O-])c2ccccc21 | - | . | .
CC1(C)N([O-])c2cc([N+](=O)[O-])ccc2[N+]1=O | - | . | .
COCCN(CCOC)Cc1c(O)ccc2c3c(c(=O)oc12)CCC3 | -336 | - | -
C#CCOCCOCCOCCNc1nc(N2CCN(C(=O)C([C@@H](C)O)n3cc([C@@H](N)CCCCN)nn3)CC2)nc(N2CCN(C(=O)[C@H](CO)n3cc([C@@H](N)C(C)C)nn3)CC2)n1 (stereo partly specified) | - | . | .
Cc1ccc(NC2=C(N3CCCCC3)C(=O)c3ccccc3C2=O)cc1 | - | . | .
COc1ccc(Nc2ccc(C(=O)O)cc2[N+](=O)[O-])cc1 | -64 | - | -
CCOC(=O)C1(Cc2ccccc2C)CCCN(C(=O)c2ccc3nccnc3c2)C1 (stereo unspecified) | -330.4 | - | -
COC(=O)c1c(C(C)=O)c(C)n(C)c1C | -343 | - | -
CN(CCO)c1nc(N)c2c(N)nc3c(c2c1C#N)CC(=O)N3Cc1cccs1 | - | . | .
CCCCCCOC(=O)C(C#N)c1nc2ccccc2nc1N1CCN(CC)CC1 (stereo unspecified) | - | . | .
CC1=CC(=Nc2c(C)n(C)n(-c3ccccc3)c2=O)C=CC1=O | - | . | .
Cc1nn(CC(=O)N2CCc3ccccc32)c(C)c1S(=O)(=O)NC(C)(C)C | -57 | - | -
CCCCNc1cc(NC(C)=O)cc2cc(OC)c(OC)cc12 | - | . | .
COc1ccc2sc3ccccc3c(=O)c2c1 | -77 | - | -
OC(COc1c(Cl)cc(Cl)cc1Cl)CN1CCCCC1 (stereo unspecified) | -88 | - | -
COC(=O)c1ccc(NC(=S)N2CCN(Cc3ccc(Cl)cc3)CC2)cc1 | -350 | - | -
CC(=O)N(C)c1ccc(N=Cc2cc3c(cc2[N+](=O)[O-])OCO3)cc1 | - | . | .
COc1ccc(C[C@H]2CN3C(=NC[C@@H]3C(C)C)N2C[C@H](C)NC(=O)c2ccc(C)c(Br)c2)cc1 | - | . | .
Cc1ccc(S(=O)(=O)CCC(=O)NCc2ccccc2)cc1 | -64 | - | -
SMILES | Apaf1 activ | Rh110 act interf | Apaf-1 act conf2 | others
Nc1ccc(N2CCOCC2)c2nonc12 | - | . | .
COc1ccc(-c2nc(C(=O)NCC3CCCO3)cc3c2[nH]c2ccccc23)cc1 (stereo unspecified) | -224 | - | -
O=C(CSc1ccc2c(c1)OCCO2)Nc1ccc2c(c1)OCO2 | -577.5 | - | -
O=C(NCc1cccs1)c1cccnc1C(=O)O | -79 | - | -
CC[C@@H](C)[C@@H]1CN([C@@H](C)CN2CCC[C@H]2CN2C(N)=NC[C@@H]2Cc2ccccc2)C(=N)N1CCCC1CCCC1 | - | . | .
CCc1ccccc1N1CSC2=C(C#N)C(c3cc(OC)c(OC)cc3OC)CC(=O)N2C1 (stereo unspecified) | - | . | .
CCOC(=O)c1[nH]c2ccc(Br)cc2c1NC(=O)CCN1CCCC(C)C1 (stereo unspecified) | - | . | .
CCCC(C)NC(=O)c1cc(C(=O)OC)cc([N+](=O)[O-])c1 (stereo unspecified) | -107.8 | - | -
CC1=NN(c2ccccc2)C(=O)/C1=C/c1ccc(-c2ccc(C)c(C(=O)O)c2)o1 | - | . | .
CC(=O)OCCCNc1cc(SCc2ccco2)c2nonc2c1[N+](=O)[O-] | - | . | .
O=C(O)c1ccc(S(=O)(=O)/N=C2\C=C(Nc3ccccc3F)C(=O)c3ccccc32)cc1 | - | . | .
C[C@H](CCC(=O)NCC(=O)O)[C@H]1CC[C@H]2[C@@H]3[C@H](O)C[C@@H]4C[C@H](O)CC[C@]4(C)[C@H]3C[C@H](O)[C@]12C | - | . | .
O=C(COc1ccc2c3c(c(=O)oc2c1)CCC3)N1CCN(c2ccc(F)cc2)CC1 | - | . | .
Cc1cccc(C)c1NC(=O)CN(C)C(=O)c1ccccc1SCC(=O)N1CCCC1 | - | . | .
COc1ccc(CNC(=O)c2c(N)n(CCCN3CCOCC3)c3nc4ccccc4nc23)cc1 | - | . | .
O=C1C(Nc2cccc(O)c2)=C(N2CCCCC2)C(=O)c2ccccc21 | - | . | .
COc1cccc(NC(=S)Nc2cccc3ccccc23)c1 | - | . | .
COCCNC(=O)c1c(N)n(CCCn2ccnc2)c2nc3ccccc3nc12 | - | . | .
CC1=NN(c2ccccc2)C(=O)/C1=C/c1cc2cc(C)ccc2nc1N1CCCCC1 | - | . | .
O=C(CSc1ccccn1)N1CCN(c2ccccc2)CC1 | -49.0 | - | -
Cc1c(NC(=O)CSc2ccc3c(c2)OCCO3)c(=O)n(-c2ccccc2)n1C | -46 | - | -
